Where two headings read alike, the source gives them in different places. Values belong to the compound of their own block, whether it stands above or below them.
Columns and labels:
[1] = ref 13 (Grande et al.); cited from earlier work
[2] = in vitro bioavailability, dialysis tubing procedure; assay type: in vitro ADME; conditions: sum of pepsin (stage 1) and pancreatin (stage 2) bioavailability
Summary of the method: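 Test compound at 1.0 × 10³ μM in DMSO, with porcine pepsin and 2.0 w/v% sodium cholate, sealed in a dialysis bag in 8.5 × 10⁻¹ N HCl, shaking at 37 ± 0.5 °C for 2 h. Porcine pancreatin in NaHCO3, amylase and esterase then added; bag in pH 7.0 phosphate buffer, 37 °C, 4 h. Outer liquid sampled after each stage and quantified by UV-Vis against pH 1.0/7.0 calibration curves as % unchanged compound recovered; triplicate.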

[3] = test system: strain TA 98; conditions: cited from earlier work
[4] = 2,2-diphenyl-1-picrylhydrazyl; assay type: biochemical; conditions: result in words
Summary of the method: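 DPPH· freshly prepared at 50 μM in methanol; test compound stocks in DMSO. Sample mixed with DPPH· solution, kept 30 min in the dark, absorbance read at 517 nm by UV-Vis. %RSA calculated against DMSO vehicle control across a series of sample concentrations. IC50 taken from %RSA plots.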

total in vitro bioavailability [2]: 21.34 ± 0.50%
Compound: NC(=O)COc1ccc(-c2oc3cc(OCC(N)=O)cc(OCC(N)=O)c3c(=O)c2OCC(N)=O)cc1 [Compound 4S3, 2,2′,2′′-((2-(4-(2-amino-2-oxoethoxy)phenyl)-4-oxo-4H-chromene-3,5,7-triyl)tris(oxy))triacetamide]

total in vitro bioavailability [2]: 19.29%
Compound: O=c1cc(-c2ccc(O)c(O)c2)oc2cc(O)cc(O)c12 [Compound 5S0, luteolin, reference compound]

total in vitro bioavailability [2]: 34.87 ± 0.87%
Compound: NC(=O)COc1cc(OCC(N)=O)c2c(=O)cc(-c3ccc(OCC(N)=O)c(OCC(N)=O)c3)oc2c1 [Compound 5S3, 2,2′-((4-(5,7-bis(2-amino-2-oxoethoxy)-4-oxo-4H-chromen-2-yl)-1,2-phenylene)bis(oxy))diacetamide]

More lines, now with the values behind:

Compound: O=c1c(O)c(-c2ccc(O)c(O)c2)oc2cc(O)cc(O)c12 [Compound 1S0, quercetin]
total in vitro bioavailability [1]: 10.7 ± 1.3%

Compound: NC(=O)COc1cc(OCC(N)=O)c2c(=O)c(OCC(N)=O)c(-c3ccc(OCC(N)=O)c(OCC(N)=O)c3)oc2c1 [Compound 1S3, 2,2′,2′′-((2-(3,4-bis(2-amino-2-oxoethoxy)phenyl)-4-oxo-4H-chromene-3,5,7-triyl)tris(oxy))triacetamide]
total in vitro bioavailability [2]: 20.70 ± 0.29%
toxicity in mutagenicity study [3]: nontoxic

Compound: O=c1cc(-c2ccc(O)cc2)oc2cc(O)cc(O)c12 [Compound 2S0, apigenin, reference compound]
total in vitro bioavailability [2]: 16.59%
DPPH free radical scavenging activity (%RSA) [4]: very low

Compound: NC(=O)COc1ccc(-c2cc(=O)c3c(OCC(N)=O)cc(OCC(N)=O)cc3o2)cc1 [Compound 2S3, 2,2′-((2-(4-(2-amino-2-oxoethoxy)phenyl)-4-oxo-4H-chromene-5,7-diyl)bis(oxy))diacetamide]
total in vitro bioavailability [2]: 22.20 ± 0.82%
toxicity in mutagenicity study [3]: nontoxic
mutagenic activity ([3]; strain TA 98): did not show any mutagenic activity
DPPH free radical scavenging activity (%RSA) [4]: very low

Compound: O=c1c(O)c(-c2ccc(O)c(O)c2)oc2cc(O)ccc12 [Compound 3S0, Fisetin, reference compound]
total in vitro bioavailability [2]: 16.19%

Compound: NC(=O)COc1ccc2c(=O)c(OCC(N)=O)c(-c3ccc(OCC(N)=O)c(OCC(N)=O)c3)oc2c1 [Compound 3S3, 2,2′-((4-(3,7-bis(2-amino-2-oxoethoxy)-4-oxo-4H-chromen-2-yl)-1,2-phenylene)bis(oxy))diacetamide]
total in vitro bioavailability [2]: 34.81 ± 0.85%

Compound: O=c1c(O)c(-c2ccc(O)cc2)oc2cc(O)cc(O)c12 [Compound 4S0, kaempferol, reference compound]
total in vitro bioavailability [2]: 15.40%

Source: article PMC8966662 (RSC Advances, 2022)
